The term EC50 denotes the concentration giving half of the maximal effect. Low readings indicate higher potency in that assay, high ones lower potency in that assay. As usually defined, the ED50 is the dose that gives a 50% effect, or the effect in half of the subjects. Low values mean greater potency, high ones weaker potency.

Assay [1] relates to FM3A. Briefly: (§1) In vitro antimalarial activity against Plasmodium falciparum. In kind it is functional.
The test system of assay [2] is FM3A. The assay can be described thus: Mammalian cell cytotoxicity assessed against mouse mammary tumor FM3A cells. In kind it is functional, cell-based. In outline: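 Mouse mammary tumor FM3A cells in culture used as a mammalian cytotoxicity control; EC50 determined by a previously reported protocol. Selectivity is the mean EC50 for FM3A cells divided by the mean EC50 for P. falciparum.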

Assay [3] relates to Plasmodium falciparum. The description is as §1. In kind it is functional, organism-based.
Assay [4] has as its system Mus musculus. The assay can be described thus: In vivo 90% effective dose tested against Plasmodium berghei NK65 infected mice (Mus musculus), after oral administration. In kind it is functional. The method in brief:
(§2)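 Mice infected with P. berghei, in groups of five, were given the compounds orally in olive oil at various concentrations. Dosing was once daily on days 0–3. Parasitemia was determined on day 4, and ED values were derived by a previously reported protocol.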

For assay [5], the system named is Mus musculus. The assay can be described thus: In vivo 90% effective dose tested against Plasmodium berghei NK65 infected mice (Mus musculus), after intraperitoneal administration. In kind it is functional. The note with it: ip. In outline:
(§3)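 Mice infected with P. berghei, in groups of five, were given the compounds intraperitoneally in olive oil at various concentrations. Dosing was once daily on days 0–3. Parasitemia was determined on day 4, and ED values were derived by a previously reported protocol.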

For assay [6], the system named is Mus musculus. The assay can be described thus: In vivo 50% effective dose tested against Plasmodium berghei NK65 infected mice (Mus musculus), after intraperitoneal administration. In kind it is functional. To be noted: ip. The method in brief:
as §3

For assay [7], the system named is Mus musculus. The assay can be described thus: In vivo 50% effective dose tested against Plasmodium berghei NK65 infected mice (Mus musculus), after oral administration. In kind it is functional. The method in brief: as §2
In assay [8] the test system is Mus musculus. Briefly: In vivo […] effective dose tested against Plasmodium berghei NK 65 infected mice (Mus musculus), after intraperitoneal administration. The assay is classed as functional. The note with it: ip. The method in brief: as §3

As for `CCOC(C)OOC1(OOC)CCCCCCCCCCC1` (stereo unspecified), the Selectivity ratio in assay [1] is recorded as 41. In addition, the concentration for a half-maximal effect (EC50) came out at 12000 nM in assay [2] and 290 nM in assay [3].

For `COOC1(OOC(C)(C)OC)CCCCCCCCCCC1`, in assay [1], the Selectivity ratio is on record as 30. The concentration giving a half-maximal response (EC50) in assay [2] was determined as 7300 nM; in assay [3] it was 240 nM.

`C=C(C)COOC1(OOC)CCCCCCCCCCC1`: the Selectivity ratio in assay [1] stood at 13. Also, the EC50 in assay [2] came to 17000 nM; in assay [3] it was 1300 nM.

In the case of `COOC1(OOCCCCCCI)CCCCCCCCCCC1`, the Selectivity ratio in assay [1] worked out at 116. Moreover, the EC50 in assay [2] worked out at 86000 nM; in assay [3] it was 740 nM.

Take `C=C(C)COOC1(OOCC(=C)C)CCCCCCCCCCC1`: the Selectivity ratio in assay [1] is 25. Further, the EC50 in assay [2] came out at 38000 nM; in assay [3], 1500 nM.

Consider `COOC1(OOC)CCCCCCCCCCC1`, for which the Selectivity ratio in assay [1] came to 17. Moreover, the ED90 was 60 mg/kg in assay [4] and 20 mg/kg in assay [5]. The half-maximal effective concentration (EC50) was 1500 nM in assay [2] and 86 nM in assay [3]. Moreover, the median effective dose (ED50) was 13 mg/kg in assay [6] and 30 mg/kg in assay [7].

With `CCCOOC1(OOCCC)CCCCCCCCCCC1`, the Selectivity ratio in assay [1] worked out at 7. Besides, the half-maximal effective concentration (EC50) was determined as 12000 nM in assay [2] and 1800 nM in assay [3].

With `CCCCC(CCCC)(OC)OOCC`, the Selectivity ratio in assay [1] was more than 6. For the same molecule, the EC50 in assay [2] was more than 48000 nM; in assay [3] it was 8600 nM.

In the case of `CCCCOOC1(OOCCCC)CCCCCCCCCCC1`, in assay [1], the Selectivity ratio is listed as 4. Moreover, the EC50 came to 8500 nM in assay [2] and 2100 nM in assay [3].

Regarding `COOC1(OOCCCCCCO)CCCCCCCCCCC1`, the Selectivity ratio in assay [1] was found to be 22. The ED90 in assay [5] is 60 mg/kg. Also, the 50% effective concentration (EC50) in assay [2] came to 1600 nM; in assay [3], 72 nM. The same molecule gave a median effective dose (ED50) in assay [6] of 30 mg/kg.

For the molecule `COOC1(OOCCCCCCOC2CCOCC2)CCCCCCCCCCC1`, the Selectivity ratio in assay [1] is on record as 8. For the same molecule, the EC50 in assay [2] is 7600 nM; in assay [3], 900 nM.

For `C=CCOOC1(OOCC=C)CCCCCCCCCCC1`, the Selectivity ratio in assay [1] was found to be 9. Moreover, the 50% effective concentration (EC50) in assay [2] turned out to be 14000 nM; in assay [3] it was 1600 nM.

As to `CCCOOC1(OC)CCCCCCCCCCC1`, in assay [1], the Selectivity ratio is more than 60. Moreover, the EC50 is more than 37000 nM in assay [2] and 620 nM in assay [3].

As to `COOC1(OOCCC(=O)O)CCCCCCCCCCC1`, the EC50 in assay [2] worked out at 450 nM; in assay [3], 5000 nM.

Regarding `COOC1(OOCCC(=O)OC)CCCCCCCCCCC1`, the Selectivity ratio in assay [1] stood at 6. Also, the concentration giving a half-maximal response (EC50) in assay [2] amounted to 1400 nM; in assay [3], 230 nM.

In the case of `C=C(C)COOC(CCCC)(CCCC)OOC`, the Selectivity ratio in assay [1] is listed as 9. Further, the concentration for a half-maximal effect (EC50) came to 15000 nM in assay [2] and 1600 nM in assay [3].

With `COOC1(OOCCCc2ccccc2)CCCCCCCCCCC1`, in assay [1], the Selectivity ratio is given as 34. Besides, the results for the 50% effective concentration (EC50) in assay [2] and in assay [3] were 34000 nM and 1000 nM, respectively.

With `C=CCCOOC1(OOC)CCCCCCCCCCC1`, the Selectivity ratio in assay [1] amounted to 16. Also, the 50% effective concentration (EC50) amounted to 6000 nM in assay [2] and 380 nM in assay [3].

Take `COOC1(OOCCCCCC(=O)O)CCCCCCCCCCC1`: in assay [1], the Selectivity ratio is 52. Also, the EC50 amounted to 14000 nM in assay [2] and 270 nM in assay [3].

In the case of `CCCCOOC1(OOC)CCCCCCCCCCC1`, the Selectivity ratio in assay [1] stood at 91. The same molecule returned an ED90 in assay [5] of 80 mg/kg. The concentration for a half-maximal effect (EC50) in assay [2] came to 20000 nM; in assay [3], 220 nM. The molecule further registered a median effective dose (ED50) in assay [6] of 35 mg/kg.

For `CCOOC1(OOCC)CCCCCCCCCCC1`, in assay [1], the Selectivity ratio was 50. For the same molecule, the ED50 in assay [8] stood at 64 mg/kg; in assay [6] it was 41 mg/kg. The EC50 worked out at 10000 nM in assay [2] and 200 nM in assay [3].

Consider `CCOOC1(OC)CCCCCCCCCCC1`, for which the Selectivity ratio in assay [1] worked out at 113. Further, the concentration for a half-maximal effect (EC50) in assay [2] came to 26000 nM; in assay [3], 230 nM. The median effective dose (ED50) in assay [6] was more than 100 mg/kg.

On to `COOC1(OC)CCCCCCCCCCC1`, for which the Selectivity ratio in assay [1] came out at 238. The same molecule gave an ED90 in assay [5] of 68 mg/kg. In addition, the concentration for a half-maximal effect (EC50) in assay [2] is 19000 nM; in assay [3] it was 80 nM. The molecule also returned a 50% effective dose (ED50) in assay [6] of 30 mg/kg.

As for `C[C@@H]1CC[C@H]2[C@@H](C)C(=O)O[C@@H]3O[C@@]4(C)CC[C@@H]1[C@]32OO4` [ARTEMISININ], the Selectivity ratio in assay [1] came out at 1000. The values for the ED90 in assay [4] and in assay [5] were 89 mg/kg and 32 mg/kg, respectively. Also, the ED50 in assay [6] stood at 5.4 mg/kg; in assay [7], 13 mg/kg.

The values above are taken from ChEMBL document CHEMBL1135896, “Synthesis and notable antimalarial activity of acyclic peroxides, L-(alkyldioxy)-L-(methyldioxy)cyclododecanes” (J Med Chem, 2002).
